Here are results for seven molecules from publication PMC2788794 (Chemistry & biology, 2009).

The test system of one test is αIIbβ3. To be noted: platelets; ref Bennett et al., 1988; cited from earlier work.
The subject of test [1] is platelets. Conditions: cited from earlier work; for inhibition of Fbg binding to platelets: ref Bennett et al., 1988.
The test system of the next test is CHO K1 cells. Description: Block of cell attachment to GRGDSC monolayer by cRGDFG. It counts as cell-based. To be noted: cRGDFG 300 µM; 0.5% GRGDSC SAM. An outline of the steps: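 Untransfected CHO K1 cells (F12K, 10% FBS, 37 °C, 5% CO2) were seeded on 0.5% GRGDSC SAMs, with or without cRGDFG 300 µM. The GRGDSC surface was made by coupling cysteine-terminated peptide (1 mM, 37 °C, 1 h) to a maleimide-presenting monolayer with tri(ethylene glycol) background. Adherent cells were scored by optical microscopy.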

Test [2] has as its system αIIbβ3 CHO K1 cells. The test is described as follows: Adhesion of transfected cells to GRGDSC monolayer in presence of inhibitors. Conditions: 0.5% GRGDSC SAM. It counts as cell-based.
The test system of a further test is αvβ3. To be noted: ref Haubner et al., 1996; cited from earlier work.
For test [3], the system named is platelets. Conditions: ref Bennett et al., 1988; cited from earlier work.
Test [4] deals with αIIbβ3 CHO K1 cells. Description: Cell adhesion inhibition assay with soluble peptides. It counts as cell-based. To be noted: soluble peptide 1 pM to 100 µM; 0.5% GRGDSC monolayer; 300 µM cRGDFG.
The subject of test [5] is αIIbβ3 CHO K1 cells. The test is described as follows: Cell adhesion assay on self-assembled monolayers presenting immobilized peptides. It counts as cell-based. Conditions: Fbg adsorbed on dodecanethiol (hydrophobic) monolayer; 300 µM cRGDFG.

On to RGDS, for which the “inhibition of PAC-1 binding” value in the test on αIIbβ3 was “blocked the binding of both PAC-1 and Fbg to platelets with equal potency”. Besides, the “inhibition of Fbg binding to platelets” value in the test with platelets [1] was “blocked the binding of both PAC-1 and Fbg to platelets with equal potency”. With cRGDFG (head to tail), in the test with CHO K1 cells, the “block of attachment of CHO K1 cells to a monolayer presenting GRGDSC” value is on record as “efficiently block the attachment”. Besides, the “effect on adhesion of αIIbβ3 CHO K1 cells to a monolayer presenting GRGDSC” value in the test with αIIbβ3 CHO K1 cells [2] (cRGDFG 300 µM) is “did not interfere with adhesion”. For the same molecule, the “affinity for αvβ3 relative to that for αIIbβ3” value in the test on αvβ3 was “approximately 1,400 fold”. With PAC-1, the “effect on adhesion of αIIbβ3 CHO K1 cells to a monolayer presenting GRGDSC” value with αIIbβ3 CHO K1 cells [2] (PAC-1 antibody together with cRGDFG 300 µM) is “prevented cell adhesion”. For LGGAKQAGDV, the “inhibition of Fbg binding to platelets” value with platelets [1] is listed as “inhibited Fbg binding to platelets with an affinity comparable to that of RGDS”. Moreover, the “inhibition of binding of A2A9 to platelets” value with platelets [3] was “could inhibit the binding of A2A9”. For the molecule HHLGGAKQAGDV, the “block of cell attachment by soluble peptide to a monolayer presenting GRGDS” value with αIIbβ3 CHO K1 cells [4] is on record as “blocked cell attachment”. For AGDV, the “block of cell attachment by soluble peptide to a monolayer presenting GRGDS” value in the test on αIIbβ3 CHO K1 cells [4] is listed as “blocked cell attachment”. The “inhibition of Fbg binding to activated platelets” value with platelets [1] (soluble peptide competing with radiolabeled Fbg, ref Plow et al., 1985) is listed as “failure of an AGDV peptide to inhibit Fbg binding”.

B1: Fbg: Human fibrinogen, plasma protein, adsorbed to hydrophobic monolayer as positive control (protein)
chain 1: ADSGEGDFLAEGGGVRGPRVVERHQSACKDSDWPFCSDEDWNYKCPSGCRMKGLIDEVNQDFTNRINKLKNSLFEYQKNNKDSHSLTTNIMEILRGDFSSANNRDNTYNRVSEDLRSRIEVLKRKVIEKVQHIQLLQKNVRAQLVDMKRLEVDIDIKIRSCRGSCSRALAREVDLKDYEDQQKQLEQVIAKDLLPSRDRQHLPLIKMKPVPDLVPGNFKSQLQKVPPEWKALTDMPQMRMELERPGGNEITRGGSTSYGTGSETESPRNPSSAGSWNSGSSGPGSTGNRNPGSSGTGGTATWKPGSSGPGSTGSWNSGSSGTGSTGNQNPGSPRPGSTGTWNPGSSERGSAGHWTSESSVSGSTGQWHSESGSFRPDSPGSGNARPNNPDWGTFEEVSGNVSPGTRREYHTEKLVTSKGDKELRTGKEKVTSGSTTTTRRSCSKTVTKTVIGPDGHKEVTKEVVTSEDGSDCPEAMDLGTLSGIGTLDGFRHRHPDEAAFFDTASTGKTFPGFFSPMLGEFVSETESRGSESGIFTNTKESSSHHPGIAEFPSRGKSSSYSKQFTSSTSYNRGDSTFESKSYKMADEAGSEADHEGTHSTKRGHAKSRPVRGIHTSPLGKPSLSP
chain 2: QGVNDNEEGFFSARGHRPLDKKREEAPSLRPAPPPISGGGYRARPAKAAATQKKVERKAPDAGGCLHADPDLGVLCPTGCQLQEALLQQERPIRNSVDELNNNVEAVSQTSSSSFQYMYLLKDLWQKRQKQVKDNENVVNEYSSELEKHQLYIDETVNSNIPTNLRVLRSILENLRSKIQKLESDVSAQMEYCRTPCTVSCNIPVVSGKECEEIIRKGGETSEMYLIQPDSSVKPYRVYCDMNTENGGWTVIQNRQDGSVDFGRKWDPYKQGFGNVATNTDGKNYCGLPGEYWLGNDKISQLTRMGPTELLIEMEDWKGDKVKAHYGGFTVQNEANKYQISVNKYRGTAGNALMDGASQLMGENRTMTIHNGMFFSTYDRDNDGWLTSDPRKQCSKEDGGGWWYNRCHAANPNGRYYWGGQYTWDMAKHGTDDGVVWMNWKGSWYSMRKMSMKIRPFFPQQ
chain 3: YVATRDNCCILDERFGSYCPTTCGIADFLSTYQTKVDKDLQSLEDILHQVENKTSEVKQLIKAIQLTYNPDESSKPNMIDAATLKSRKMLEEIMKYEASILTHDSSIRYLQEIYNSNNQKIVNLKEKVAQLEAQCQEPCKDTVQIHDITGKDCQDIANKGAKQSGLYFIKPLKANQQFLVYCEIDGSGNGWTVFQKRLDGSVDFKKNWIQYKEGFGHLSPTGTTEFWLGNEKIHLISTQSAIPYALRVELEDWNGRTSTADYAMFKVGPEADKYRLTYAYFAGGDAGDAFDGFDFGDDPSDKFFTSHNGMQFSTWDNDNDKFEGNCAEQDGSGWWMNKCHAGHLNGVYYQGGTYSKASTPNGYDNGIIWATWKTRWYSMKKTTMKIIPFNRLTIGEGQQHHLGGAKQAGDV
For B1, the “adhesion and spreading of αIIbβ3 CHO cells on adsorbed Fbg (positive control)” value in the test with αIIbβ3 CHO K1 cells [5] was “adhered and spread”.
